The values that follow come from the RNAGym collection of RNA variant scans (doi:10.1126/science.aae0568).

This sample holds only a part of the variants without activity. A value given as a limit tells only on which side of the number the result lay.

Sequences and labels used below:
B1: tRNA (parent)
chain: GUUCCGUUGGCGUAAUGGUAACGCGUCUCCCUCCUAAGGAGAAGACUGCGGGUUCGAGUCCCGUACGGAACG

In this data set the parent is B1. Briefly: yeast fitness relative to wild type (ratio to wild type); higher = fitter; tRNA-Arg(CCU), competitive growth, 37 C, YPD. The method, boiled down: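 Amplicons of the tRNA-Arg(CCU) gene were sequenced, 100-nucleotide paired-end, from the start population and from each end population of a pooled yeast competition. The competition, in six parallel replicates, lasted 24 hours in YPD at 37°C. Fitness relative to wild type was calculated from changes in genotype frequencies. Genotypes had to have ≥ 100 starting reads, and estimates < 0.5 were set to 0.5.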
As to GUUCCGUUGGCGUAAUGGUAACGCGUGUCCCUCCUAAGGAGAAGACUGAGGGUUCGACUCCCGUACGGAACG, the yeast fitness was not above 0.5.

As for GUUCCGUUGGCGUAAUGGUAAGGCGUAUCCCUCCUAAGGAGAAGACUGUGGGUUUGAUUCCCGUACGGAACG, the yeast fitness was not above 0.5.

As for GUUGCGUUGGCGUAAUGGUAACGCGUCUCCCUCCUAAGGAGAAGACUGCGGGUCCGAGUCCCGUACGGAACG, the yeast fitness was found to be 0.886.

On to GUUCCUUUGGCGUAAUGGUAGCGCGUCUCCCUCCUAAGGAGAAGACUGCGGGUUCGAGUCCCGUACGGAGCG, for which the yeast fitness is 0.562.

For the variant GUUCCGUUCGUGUAAUGGUAACGCGUCUCGCUCCUAAGGAGACGACUGCGGGUUCGAGUCCCGUACGGAACG, the yeast fitness was not above 0.5.

On to GUUCGGUUGGCGUAAAGGUAACGCGUCUCCCUCCUAAGGAGAAGACUGCGGGUUCGAGUCUCGUACGGAACG, for which the yeast fitness turned out to be 0.589.

For GAUCCCCUGGCGUAAUGGUAACGCGUCUCCCUCCUAAGGAGACGAUUGCGGGUUCGAGUCCCCUAUGGAACG, the yeast fitness is not above 0.5.

Turning to GUUCCGUUGGCGUAAUAGGAACGCGUCUCCCUCCUAGGGAGAAGACUGCGGGUUCGAGUCCCGUAUGGUACG, the yeast fitness is 0.562.

On to GUUCCGCUGGGGUAAUGGUAACGUGUCUCCCUCCUAAGGAGAAGACUACGGGUUCGAGUCCCGUAUGGACCG, for which the yeast fitness is not above 0.5.

Regarding GUUCGGUUGCCGUAAUGGUAAAGCGUCUCCCCCCUAAGGAGAAGACUGCGGGUUCGAGUCCCGUACGGAACG, the yeast fitness was not above 0.5.

In the case of GUUCCGUUGACGUAAUGGUAACGCGUCUCCCUCCUAAGGAGAAGAUUGCGGGUUCGAGUCCCGUACGGAACG, the yeast fitness was found to be 0.812.

GUUCCGUUGGCGUAAUGGUAACGCAUCUCCCUCCUAAGGAGAAGACUGCGGGUUCAAGUCCCGUACGGAACG: the yeast fitness was determined as 0.919.

Regarding GAUCCGUUGGCGUAAUGGUAAAGCGUCUCCCUCCUAAGGAGAAGACUGCGGGUUCGAGUCCCGUUCGGAACG, the yeast fitness was not above 0.5.

With GUUCCGUUGGCGUAAUGGUAACGCCUCUCCCUCCUAAGGAGAAGACUGCGGGUUUGUGUCCCGUACGGAACG, the yeast fitness amounted to 0.551.

For the variant GUUCCGCUGACGUAAUGGUAACGGGUCUCCCUCCUAAGGAGAAGACUGCGGGUUCGAGUCCAGUACGGAACG, the yeast fitness was not above 0.5.

For GAUACGUUGGCGUAAUGGUAACGCGUCUCCCUCAUAAGGAGACGAUUGCGGGUUCGAGUCCCGUACGGAACG, the yeast fitness was not above 0.5.

Turning to GUUCCGUUGGCGUAAUGGUAACGCGUCUCCGUCCUAAGGCGAAGACUGCGGGUUCGAGUCCCGUACGGAACG, the yeast fitness is 0.718.

As for GUUCUGUUGGCGUAAUGGUAACGCGUCUCCCUCCUAAGGCGAAGAAUGCGGGUACGAGUCCCGUACGGAACG, the yeast fitness was found to be 0.55.

Turning to GUUCCGUUGGCGUAAUGGUAACGCGUCUCCCUCCUAGGGAGAAGACUGCGGGUUCGAGUCCCGUACGCAACG, the yeast fitness turned out to be 0.665.

With GUUCUGUUGGCGUAAUGGUAACGCGUCUCCCUCCUAAGGAGAAGACUGCGGGUUAGAGUCGCGUACGGAACG, the yeast fitness is not above 0.5.

GUUCCGUUGGCGUAAUUGUACCGCCUCUCCCUCCUAAGGAGAAGACUGCGGGUUCGAGUCCCGUACGGAACG: the yeast fitness was 0.541.

For the variant GUUCCGUUGGCGUAAUGGUAACGCGUCUCCCUUCUAAGGAGAAGACUGCGGGCUCGAGUCCCGUACGGAACG, the yeast fitness worked out at 0.574.

For the variant GUUCCGUUGGCGUAAUGGUAACGCGUCUCGCUCCUAAGGAGAAGAUUGCGGGUUCGAGUCCCGUACGGAACG, the yeast fitness was found to be 0.648.

On to GUUCCGUUGGCGUGAUGGUAACGCGUCUCCCUCUUAAGGGGAAGACUGCGGGUUCGAGUCCCGUACGGAACG, for which the yeast fitness was found to be 0.541.

In the case of GUUCCGUUGGCGUAAUGGUAACGCGUCUCCCUCCUAAGGAGAAGACUGAGGGUCCGAGUCCCGUACGGAACG, the yeast fitness is 0.674.

For GUUCCGUCGCCGUAAUGGUAACGCGUCUCCCUCCUAAGGAGAAGACUGCGGGUUCGAGUCCCGUACGGAACG, the yeast fitness was found to be 0.639.

As to GUUCCGUUGGCGUACUAGUAACGCGUCUCCCUCCAAAGGAGAAGACUGCGGGUUCGAGUCCCGUACGGAACG, the yeast fitness was not above 0.5.

For GUUCCGUUAGCGUAUUGGUAACGCGUCUGCCUUCUCAGGAGAAGACUGCGGGUUCGAGUCCCGUACAGAACG, the yeast fitness was not above 0.5.

As to GUUCCGUUGGCGAAAUGGUAACGCGUUUCCCUCCUAAGGAGAAGACUGCGGGUUCGGGUCCCGUAUGGAACG, the yeast fitness was not above 0.5.

Take GUCCCGUUGGCGAAAUGGUAACGCGUCUCCUUCCUAAGGAAAAGACUGCGGGUUCGAGUCCCGUAAGGAACG: the yeast fitness was not above 0.5.

For the variant GUUCCGUUGGCGUGAUGGUAACGCGUCUCCCUCCUAAGGAGAAGACUGCCGGUUCGAGUCCCGUAUGGAACG, the yeast fitness is not above 0.5.

For the variant GUUCCGUUGGCGUUAUGGUAACGCGUCUCCCUCCUAAGGAGAAGACAGCGGGUUCGAGUCCCGUACAGAACG, the yeast fitness was not above 0.5.

On to GUUCCGUUGGCGUAAUGGUAAAGCGUCUGCCUCCUAAGGAGAAGACUGCGGGUUCGAGUCCCGUACGGAACG, for which the yeast fitness amounted to 0.55.

On to GUUCCGUUGGCGUAAUGGUCACACGUCUCCCUCCUAAGGAGAAGACUGCAGGUUGGAGUACCGUACGGAACG, for which the yeast fitness is not above 0.5.

For the variant GUUCCGUUGGCGUAAUGGUGACGCGUCUCCCUACUAAGGAGAUAACUGCGGGUUCGAGUCCCGUACGGCACG, the yeast fitness was not above 0.5.

As for GUUCCGUUGGCGUAAUGGUAACGCGUCUCGCUCGUAAGGAGAAGACUGCGGGUUCGUGUCCCGUACGGAACG, the yeast fitness is not above 0.5.

For GUUCCGUUGGCGUAAUGGUAACGCGUCACCCUCUUAAGGAGAAGACUGCGGGUUCGAGUCCCGUACGGAACG, the yeast fitness amounted to 0.553.
